Experimental data collected from several papers.
Cell line: A-375
Read-out: cell growth or viability

SMILES | method | time | IC50 [nM]
COc1cccc2c1C(=O)c1c(O)c3c(c(O)c1C2=O)C[C@@](O)(C(=O)CO)C[C@@H]3O[C@H]1C[C@H](N)[C@H](O)[C@H](C)O1 | – | 96 h | 32.9
C[C@H]1COCCN1c1nc(N2CCOC[C@@H]2C)c2ccc(-c3cccc(C(=O)NCCOCCOCCOCCONC(=O)c4ccc(F)c(F)c4Nc4ccc(I)cc4F)c3)nc2n1 | WST-1 | 72 h | 11600
CC(C)(C)c1cnc(CSc2cnc(NC(=O)C3CCN(C(=O)CCCCCCCN4Cc5cc6c(cc5C4)C(=O)N(C4CCC(=O)NC4=O)C6=O)CC3)s2)o1 (stereo not drawn) | MTT | – | 83.3
COc1cc(C(=O)c2nc(-c3cccc4[nH]ccc34)c[nH]2)cc2c1OC=CO2 | MTS | 72 h | 11.5
CN1CCC(NC2CCc3[nH]c4c(C(N)=O)ccc(-c5ccccc5Cl)c4c3C2)CC1 (stereo not drawn) | – | 96 h | 26.8
COc1cc(C(=O)c2nc(-c3cccc4[nH]cnc34)c[nH]2)cc(OC)c1OC | MTS | 72 h | 19.7
CNc1cccc(Nc2nc(-c3ccncc3)nc3c2CNCC3)c1 | MTT | – | 35200
COc1ccc(-c2ccc3c(N4CCOC[C@@H]4C)nc(N4CCOC[C@@H]4C)nc3n2)cc1COC(=O)CCOCCOCCOCCONC(=O)c1ccc(F)c(F)c1Nc1ccc(I)cc1F | WST-1 | 72 h | 204
COc1cccc(Nc2nc(-c3ccncc3)nc3c2CNCC3)c1 | MTT | – | 37200
CC(=O)O[C@H]1C(=O)[C@@]2(C)[C@H]([C@H](OC(=O)c3ccccc3)[C@]3(O)C[C@H](OC(=O)[C@H](O)[C@@H](NC(=O)c4ccccc4)c4ccccc4)C(C)=C1C3(C)C)[C@]1(OC(C)=O)CO[C@@H]1C[C@@H]2O | MTS | 72 h | 3
Fc1ccccc1Nc1nc(-c2ccncc2)nc2c1CNCC2 | MTT | – | > 100000
CN1CCc2c(c3ccccc3n2Cc2ccc(C(=O)NO)cc2)C1 | CCK-8 | 48 h | 14800
